Test results from ChEMBL document CHEMBL3124852, “Synthesis and evaluation of (-)-Massoialactone and analogues as potential anticancer and anti-inflammatory agents” (Eur J Med Chem, 2014).
In brackets after ≈: the same amount, converted by molar mass.

Assays:
[1] = Cytotoxicity against LPS-stimulated Balb/c mouse peritoneal macrophages assessed as cell viability at 3.1 ug/ml after 24 hrs by MTT assay relative to control; format: cell-based, Peritoneal macrophage cell; conditions: read-out: Activity
Method in brief: (§1)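 Adherent thioglycollate-elicited Balb/c peritoneal macrophages exposed 24 h to compound (3.1–25.0 µg/mL) and/or LPS (1 µg/mL), then MTT (5 mg/mL stock) added for 4 h; formazan dissolved in DMSO, absorbance 550 nm. Cell death % = (1 − A_test/A_control) × 100. Quadruplicate wells, three independent experiments; mean ± SD.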

MCF7 = assay: Cytotoxicity against human MCF7 cells after 72 hrs by MTT assay; format: functional, cell-based; conditions: MCF7, 72 h
HT-29 = assay: Cytotoxicity against human HT-29 cells after 72 hrs by MTT assay; format: functional, cell-based; conditions: HT-29, 72 h
Method in brief: (§2)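 Tumour cells plated at 10⁵ cells/mL (adherent) or 3 × 10⁵ cells/mL (leukaemias) in medium with fetal bovine serum, 2 mM glutamine, penicillin/streptomycin, 37 °C, 5% CO₂. Compounds ([…], 0.1% DMSO) added for 72 h; MTT (5 mg/mL stock) added at 69 h, formazan dissolved in DMSO after 3 h, read at 595 nm. IC50 with 95% CI from nonlinear regression, two experiments.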

[2] = Cytotoxicity against LPS-stimulated Balb/c mouse peritoneal macrophages assessed as cell viability at 12.5 ug/ml after 24 hrs by MTT assay relative to control; format: cell-based, Peritoneal macrophage cell; conditions: read-out: Activity; method in brief: as §1
[3] = Cytotoxicity against LPS-stimulated Balb/c mouse peritoneal macrophages assessed as cell viability at 6.2 ug/ml after 24 hrs by MTT assay relative to control; format: cell-based, Peritoneal macrophage cell; conditions: read-out: Activity; method in brief: as §1
K562 = assay: Cytotoxicity against human K562 cells after 72 hrs by MTT assay; format: functional, cell-based; conditions: K562, 72 h; method in brief: as §2
[4] = Cytotoxicity against LPS-stimulated Balb/c mouse peritoneal macrophages assessed as cell viability after 24 hrs by MTT assay; format: cell-based; conditions: peritoneal macrophage cell; method in brief: as §1
NCI-H292 = assay: Cytotoxicity against human NCI-H292 cells after 72 hrs by MTT assay; format: functional, cell-based; conditions: NCI-H292, 72 h; method in brief: as §2
[5] = Cytotoxicity against LPS-stimulated Balb/c mouse peritoneal macrophages assessed as cell viability at 25 ug/ml after 24 hrs by MTT assay relative to control; format: cell-based, Peritoneal macrophage cell; conditions: read-out: Activity; method in brief: as §1
HL-60 = assay: Cytotoxicity against human HL60 cells after 72 hrs by MTT assay; format: functional, cell-based; conditions: HL-60, 72 h; method in brief: as §2
[6] = Antiinflammatory activity in Balb/c mouse peritoneal macrophages assessed as reduction in LPS-induced TNF-alpha production at 3.1 ug/ml after 24 hrs by ELISA relative to control; format: functional, Peritoneal macrophage cell
Method in brief: (§3)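 Thioglycollate-elicited (2.5 mL 3%, i.p., 72 h) peritoneal cells from Balb/c mice, viability checked by trypan blue, cultured at 5 × 10⁶ cells/mL in RPMI-1640 + 10% FBS; non-adherent cells removed after 2 h at 37 °C, 5% CO₂. Adherent macrophages treated with compound plus LPS (1 µg/mL) 24 h; supernatant collected. Mean ± SD of three independent experiments; ANOVA with Newman-Keuls versus medium-only cells.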

[7] = Antiinflammatory activity in Balb/c mouse peritoneal macrophages assessed as reduction in LPS-induced nitric oxide production at 3.1 ug/ml after 24 hrs by Griess method relative to control; format: functional, Peritoneal macrophage cell; method in brief: as §3

Row | Compound | viability at 24 h, 3.1 ug/ml [1] [%] | IC50 (MCF7) [µg/mL] | IC50 (HT-29) [µg/mL] | viability at 24 h, 12.5 ug/ml [2] [%] | viability at 24 h, 6.2 ug/ml [3] [%] | IC50 (K562) [µg/mL] | Activity [4] | IC50 (NCI-H292) [µg/mL] | viability at 24 h, 25 ug/ml [5] [%] | IC50 (HL-60) [µg/mL] | Activity [6] [pg/mL] | Activity [7] [µM]
1 | O=C1C=CCC(c2ccccc2)O1 (configuration not stated) | 34.5 | 22.9 (≈ 131 µM) | 10.9 (≈ 62.6 µM) | 1 | 30.9 | 8.9 (≈ 51.1 µM) | Dose-dependent effect | 9.1 (≈ 52.2 µM) | 7.4 | 13.2 (≈ 75.8 µM) |  | 
2 | O=C1C=CCC(COc2ccccc2)O1 (configuration not stated) | 93 | 22.5 (≈ 110 µM) | 4.4 (≈ 21.5 µM) | 0 | 47.3 | 2.9 (≈ 14.2 µM) | Dose-dependent effect | 0.8 (≈ 3.92 µM) | 0 | 5.4 (≈ 26.4 µM) | 112.4 | 5.2
3 | C=CCCC1CC=CC(=O)O1 (configuration not stated) | 57 | > 100 | > 100 | 19.7 | 45.4 |  | Dose-dependent effect | > 100 | 2.5 |  |  | 
4 | C=CCOCC1CC=CC(=O)O1 (configuration not stated) | 100 | 44.6 (≈ 265 µM) | 18.4 (≈ 109 µM) | 51.1 | 77.2 | 50 (≈ 297 µM) | Dose-dependent effect | 16.6 (≈ 98.7 µM) | 7.7 | 25.5 (≈ 152 µM) | 210 | 2.7
5 | CCCCC[C@@H]1CC=CC(=O)O1 |  | 60 (≈ 357 µM) | 22.6 (≈ 134 µM) |  |  | 20.2 (≈ 120 µM) |  | 11.3 (≈ 67.2 µM) |  | 16 (≈ 95.1 µM) |  | 
6 | CCC1CC=CC(=O)O1 (configuration not stated) |  | > 100 | > 100 |  |  |  |  | > 100 |  |  |  | 
7 | COc1cccc2c1C(=O)c1c(O)c3c(c(O)c1C2=O)C[C@@](O)(C(=O)CO)C[C@@H]3O[C@H]1C[C@H](N)[C@H](O)[C@H](C)O1 [DOXORUBICIN] |  |  |  |  |  | 0.26 (≈ 0.478 µM) |  | 0.02 (≈ 0.0368 µM) |  |  |  | 
